Measured values: ChEMBL document CHEMBL3853309, “Lovastatin Analogues from the Soil-Derived Fungus Aspergillus sclerotiorum PSU-RSPG178” (J Nat Prod, 2016)
Active and inactive are the calls of the source. No cut-off for these calls is given here.

Columns and labels:
[1] = Cytotoxicity against human MCF7 cells by resazurin microplate assay; format: functional, cell-based
In short: (§1)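 KB and MCF-7 cells assayed by resazurin microplate method; positive controls ellipticine and doxorubicin for KB, doxorubicin and tamoxifen for MCF-7.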

Plasmodium falciparum = assay: Antimalarial activity against multi-drug-resistant Plasmodium falciparum K1 by microculture radioisotope technique; format: functional
In short: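 Parasite: P. falciparum K1 (multidrug-resistant). Growth inhibition read by a microculture radioisotope method adapted from a published protocol. Dihydroartemisinine and mefloquine served as reference standards.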

[2] = Cytotoxicity against African green monkey Vero cells; format: toxicity, cell-based; details: African green monkey (Chlorocebus sabaeus)
In short: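 Vero (African green monkey kidney fibroblast) cells tested in triplicate by the Hunt et al. method; ellipticine positive control.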

[3] = Cytotoxicity against human KB cells by resazurin microplate assay; format: functional, cell-based; in short: as §1
[4] = target: T1, 3-hydroxy-3-methylglutaryl-coenzyme A reductase (Homo sapiens) (UniProt P04035); assay: Inhibition of human HMGR catalytic domain at 200 uM using HMG-CoA as substrate measured every 20 secs for 10 mins relative to control
T1 sequence (whole entry): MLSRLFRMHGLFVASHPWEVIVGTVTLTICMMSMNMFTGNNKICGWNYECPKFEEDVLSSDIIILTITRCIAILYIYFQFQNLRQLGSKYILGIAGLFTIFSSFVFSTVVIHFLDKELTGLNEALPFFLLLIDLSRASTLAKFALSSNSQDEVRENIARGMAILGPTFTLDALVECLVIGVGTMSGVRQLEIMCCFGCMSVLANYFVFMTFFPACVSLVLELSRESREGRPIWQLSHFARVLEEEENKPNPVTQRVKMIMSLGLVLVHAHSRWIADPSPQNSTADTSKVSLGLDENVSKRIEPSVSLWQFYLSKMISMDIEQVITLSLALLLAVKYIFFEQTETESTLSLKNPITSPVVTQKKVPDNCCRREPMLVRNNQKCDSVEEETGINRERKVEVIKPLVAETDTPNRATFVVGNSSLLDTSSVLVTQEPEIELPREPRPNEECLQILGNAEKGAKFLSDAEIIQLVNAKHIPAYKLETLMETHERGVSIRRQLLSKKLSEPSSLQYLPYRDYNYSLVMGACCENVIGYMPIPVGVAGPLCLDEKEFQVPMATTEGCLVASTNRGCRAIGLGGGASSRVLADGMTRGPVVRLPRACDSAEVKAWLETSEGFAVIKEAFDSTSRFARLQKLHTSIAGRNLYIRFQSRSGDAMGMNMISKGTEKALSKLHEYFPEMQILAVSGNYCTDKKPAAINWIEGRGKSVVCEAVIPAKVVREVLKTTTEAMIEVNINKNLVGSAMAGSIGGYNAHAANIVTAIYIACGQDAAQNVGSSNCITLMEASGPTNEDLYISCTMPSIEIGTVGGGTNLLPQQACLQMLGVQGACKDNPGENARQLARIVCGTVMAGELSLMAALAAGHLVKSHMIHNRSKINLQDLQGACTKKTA
In short: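 Sigma HMG-CoA reductase kit, modified: 1× assay buffer, NADPH, HMG-CoA (800 μM final), test compound at 200 μM final; reaction started by adding human HMGR catalytic domain (0.6 μM final) at 37 °C. NADPH oxidation followed at 340 nm for 10 min, 20 s intervals.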

[5] = target: T2, 3-hydroxy-3-methylglutaryl-coenzyme A reductase (Homo sapiens, UniProt P04035); assay: Inhibition of human HMGR catalytic domain using 800 uM HMG-CoA as substrate measured every 20 secs for 10 mins
T2 sequence (P04035 whole entry): T1 sequence (whole entry)
In short: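 Dose-response format of the kit assay: 1× buffer, NADPH, 800 μM HMG-CoA, graded compound concentrations, human HMGR catalytic domain 0.6 μM final added to start at 37 °C.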

[6] = target: T1, 3-hydroxy-3-methylglutaryl-coenzyme A reductase (Homo sapiens); assay: Binding affinity to human HMGR catalytic domain at 50 uM in presence of 800 to 3200 uM HMG-CoA as substrate measured every 20 secs for 10 mins
In short: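 Direct-interaction test: compound at 50 μM with HMG-CoA at 800, 1600 and 3200 μM, plus NADPH and human HMGR catalytic domain at 37 °C. Activity read at 340 nm for 10 min at 20 s intervals, reported as percent inhibition versus untreated control; n = 3.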

[7] = target: T1, 3-hydroxy-3-methylglutaryl-coenzyme A reductase (Homo sapiens); details: 1 uM

Compound	IC50 [1] [µM]	IC50 [2] [µM]	IC50 [3] [µM]	inhibition [4] [%]	also measured
COc1cccc2c1C(=O)c1c(O)c3c(c(O)c1C2=O)C[C@@](O)(C(=O)CO)C[C@@H]3O[C@H]1C[C@H](N)[C@H](O)[C@H](C)O1 [DOXORUBICIN]	6.75				
O[C@@H](c1cc(C(F)(F)F)nc2c(C(F)(F)F)cccc12)[C@H]1CCCCN1 [(S,R)-MEFLOQUINE]					IC50 (Plasmodium falciparum): 0.0269 µM
Cc1c2ccncc2c(C)c2c1[nH]c1ccccc12 [ELLIPTECINE]		1	2.03		
CC[C@H](C)C(=O)O[C@H]1C[C@@H](C)[C@H](O)C2=C[C@@H](O)[C@H](C)[C@H](CC[C@@H]3CC=CC(=O)O3)[C@H]21		40	31.6	50	IC50 [5]: 387 µM; Activity [6]: Active
CC[C@H](C)C(=O)O[C@H]1C[C@H](O)C=C2C=C[C@H](C)[C@H](CC[C@@H](O)C[C@@H](O)CC(=O)O)[C@H]21					inhibition [7]: 90.4%
CC[C@H](C)C(=O)O[C@H]1C[C@@H](C)C[C@@H]2C=C[C@H](C)[C@H](CC[C@@H]3CC=CC(=O)O3)[C@@H]12		14.5	15.2	17.2	
CC/C(=C(\c1ccccc1)c1ccc(OCCN(C)C)cc1)c1ccccc1 [TAMOXIFEN]	6.99				
CC[C@H](C)C(=O)O[C@H]1C[C@@H](C)[C@H](OC(C)=O)C2=C[C@@H](OC(C)=O)[C@H](C)[C@H](CC[C@@H]3CC=CC(=O)O3)[C@H]21	74.7	8.4	19.8	20.4	
C[C@H]1[C@@H](O)O[C@@H]2O[C@@]3(C)CC[C@H]4[C@H](C)CC[C@@H]1[C@@]24OO3 [ARTENIMOL]					IC50 (Plasmodium falciparum): 0.0023 µM
CC[C@H](C)C(=O)O[C@H]1C[C@@H](C)C=C2C=C[C@H](C)[C@H](CC[C@@H]3CC=CC(=O)O3)[C@H]21	57.3	8.1	20.1	8.4	
CC[C@H](C)C(=O)O[C@H]1C[C@@H](C)C=C2C=C[C@H](C)[C@H](CC[C@@H]3C[C@@H](O)CC(=O)O3)[C@H]21 [LOVASTATIN]		2.2	15.6	42	Activity [6]: Active
